Measured values as given in PubChem BioAssay.
The source made the active and inactive calls.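 How the source made its calls, unless noted: active means fluorescence slope higher than the sample average by over 3 SD (cut at about -0.22 in these data, passing the limit was not always enough); inactive means the rest.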

What was measured:
[1] = inhibitors of TNFa-induced NFkB p65 translocation, primary screen, imaging, HUVEC, MLSMR starter and 10KST1 sets (AID 438;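 active means inhibition above 20% together with a positive visual image hit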;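 further: compound added about 3h40 before a 20 min TNFalpha stimulation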;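 on inhibition: signal is the nuclear over cytoplasmic p65 intensity ratio per well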); conditions: HUVEC TNFa-induced p65 nuclear translocation; cell count: measured here: nuclei count (cytotoxicity indicator), at 2.08 µM; inhibition: at 2 µM, stronger effect = higher value, 0% TNFa-plus-vehicle, 100% no-TNFa wells
[2] = inhibitors of E-selectin induction by TNFa, primary screen, imaging, HUVEC, immunofluorescence, MLSMR starter and 10KST1 sets (AID 487;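 active means visually confirmed hit in the image check and inhibition above 20%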;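 on inhibition: signal is fraction of cell area covered by stained E-selectin grains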;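 on nuclei count: 100% = median nuclei count of all wells on the same plate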); conditions: HUVEC TNFalpha-induced E-selectin immunofluorescence imaging, at 2 µM; inhibition: stronger effect = higher value; nuclei count: measured here: cell number, toxicity
[3] = DUSP6 inhibitors restoring Erk phosphorylation by chemical complementation, primary imaging in DUSP6-transfected HeLa (AID 609;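 active means compounds giving at least 50% inhibition in the cell-based MKP-3 phosphatase rescue imaging test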;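 on inhibition: phospho-Erk level distribution per well compared with pooled transfected vehicle control wells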); conditions: HeLa MKP-3 transfected, phospho-Erk imaging KS statistic, at 10 µM, cells stimulated with TPA for 15 min
[4] = target: Dual specificity protein phosphatase 6 (Homo sapiens) (UniProt Q16828); experiment: as above; conditions: HeLa MKP-3 transfected, phospho-Erk imaging KS statistic; at 10 µM; stronger effect = higher value; cells stimulated with TPA for 15 min
Sequence of Dual specificity protein phosphatase 6 (Homo sapiens) (Q16828 whole entry, looked up): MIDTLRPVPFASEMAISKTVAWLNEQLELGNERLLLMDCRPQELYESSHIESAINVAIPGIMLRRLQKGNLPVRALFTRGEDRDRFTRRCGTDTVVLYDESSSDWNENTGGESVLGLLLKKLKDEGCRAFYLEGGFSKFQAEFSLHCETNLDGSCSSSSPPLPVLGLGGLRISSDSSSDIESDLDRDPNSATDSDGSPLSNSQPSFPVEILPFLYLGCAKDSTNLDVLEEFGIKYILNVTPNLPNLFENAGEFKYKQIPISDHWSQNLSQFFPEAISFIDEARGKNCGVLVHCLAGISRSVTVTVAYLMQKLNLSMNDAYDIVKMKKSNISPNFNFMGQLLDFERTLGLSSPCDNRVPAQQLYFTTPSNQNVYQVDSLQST

[5] = target: Voltage-gated potassium channel subunit beta-2 (Rattus norvegicus) (UniProt P62483); experiment: KvBeta enzyme negative modulators, primary screen, biochemical, NADPH fluorescence (AID 622); conditions: recombinant KvBeta, 4-cyanobenzaldehyde reduction, at 10 µM, stronger effect = higher value;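 further: slope of raw intensity against log time taken from 70 to 1610 s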
Sequence of Voltage-gated potassium channel subunit beta-2 (Rattus norvegicus) (P62483 whole entry, looked up): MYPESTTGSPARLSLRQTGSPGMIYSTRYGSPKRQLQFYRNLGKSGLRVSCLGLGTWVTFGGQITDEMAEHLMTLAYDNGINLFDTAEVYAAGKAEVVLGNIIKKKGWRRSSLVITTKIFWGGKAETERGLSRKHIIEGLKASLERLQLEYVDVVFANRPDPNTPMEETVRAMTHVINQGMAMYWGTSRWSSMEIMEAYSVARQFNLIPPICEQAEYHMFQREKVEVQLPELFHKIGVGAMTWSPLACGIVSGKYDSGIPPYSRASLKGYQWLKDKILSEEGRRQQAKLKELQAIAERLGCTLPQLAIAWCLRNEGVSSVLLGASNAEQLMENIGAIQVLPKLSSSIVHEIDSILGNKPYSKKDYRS

[6] = target: Voltage-gated potassium channel subunit beta-2 (Rattus norvegicus) (UniProt P62483); experiment: KvBeta positive modulators, primary screen, biochemical, NADPH fluorescence (AID 623;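 active means NADPH fluorescence slope more negative than the mean of all samples by about 3 SD, 99.7% confidence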;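 further: fluorescence intensity change per second fitted from 20 to 320 s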); conditions: Recombinant KvBeta, NADPH fluorescence decrease slope, 10 min; at 10 µM; stronger effect = lower value
[7] = target: Muscarinic acetylcholine receptor M4 (Homo sapiens) (UniProt P08173); experiment: compounds altering M4/GIRK thallium flux, either direction, primary screen, M4 allosteric agonist project, cell-based, HEK293 M4/GIRK, BTC-AM (AID 625;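 active means fluorescence slope after compound addition differing from the mean of all tested samples at 99.7% confidence, mostly higher but some lower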;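 further: thallium influx through GIRK channels coupled to M4 in HEK293 cells with BTC-AM dye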); conditions: at 10 µM, actives lie on both sides
Sequence of Muscarinic acetylcholine receptor M4 (Homo sapiens) (P08173 whole entry, looked up): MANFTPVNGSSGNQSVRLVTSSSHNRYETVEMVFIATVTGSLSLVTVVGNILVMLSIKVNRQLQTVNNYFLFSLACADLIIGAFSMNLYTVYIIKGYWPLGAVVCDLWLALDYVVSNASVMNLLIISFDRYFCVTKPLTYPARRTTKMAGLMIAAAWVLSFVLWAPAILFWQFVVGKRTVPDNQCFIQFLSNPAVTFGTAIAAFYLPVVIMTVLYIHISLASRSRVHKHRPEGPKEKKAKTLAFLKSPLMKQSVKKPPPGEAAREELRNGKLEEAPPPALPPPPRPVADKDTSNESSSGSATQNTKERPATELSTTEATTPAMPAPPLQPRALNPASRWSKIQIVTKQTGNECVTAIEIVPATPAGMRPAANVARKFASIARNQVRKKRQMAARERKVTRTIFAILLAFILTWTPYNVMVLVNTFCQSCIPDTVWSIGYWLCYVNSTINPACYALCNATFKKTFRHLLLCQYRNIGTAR
Outline: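 Assay system: HEK293 cells with M4 receptor and GIRK channels / Controls: carbachol and DMSO controls / Schedule: 1 h dye loading, 2 min kinetic read / Technique: kinetic fluorescence with BTC-AM dye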

[8] = inhibitors of larval lipid processing in zebrafish, primary screen, whole organism, PED6 fluorescence, gall bladder and intestine (AID 686;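 active means a full or partial loss of lipid-probe fluorescence in the fish gall bladder, intestine or both, judged by eye; inactive means no fluorescence loss, or compound toxic to the fish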;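 further: larvae 5 to 7 days old with five fish per well; signal comes from phospholipase A2 cleavage of quenched PED6 carried via bile; overnight exposure to compound and PED6 before scoring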); conditions: Zebrafish larvae PED6 lipid processing, fluorescence scoring; screened at 20 µM (by protocol)
Outline: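 Doses: 20 µM single dose. Test system: live zebrafish larvae aged 5-7 days, whole organism. Quantity: five larvae per well. Measured by: By-eye fluorescence microscopy. Reagent: ingested quenched lipid PED6 at 100 nM. Read-out: visual per-well fluorescence inhibition score. Times: overnight exposure of larvae to compound plus PED6.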

[9] = inhibitors of Chlamydomonas gravitaxis, primary screen, whole organism, Chlamydomonas reinhardtii, WT vs cilia-less mutant, absorbance, 96-well (AID 463189;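 active means inhibition at or above 50% relative to wild type and mutant plate controls; inactive means inhibition below 50%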;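 further: 0% = wild type cc124 cells in DMSO and 100% = ciliumless bld1 mutant cells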); conditions: OD600 absorbance, 2 days, at 10 µM, stronger effect = higher value
[10] = measured here: cell density z-score
[11] = measured here: nuclear c-Myc green intensity z-score
[12] = measured here: nuclear pErk red intensity z-score, stronger effect = higher value

SMILES | cell count [1] | inhibition [1] | inhibition [2] | nuclei count [2] | z-score [3, 10] | z-score [3, 11] | z-score [3, 12] | inhibition [4] | fluorescence slope [5] | NADPH fluorescence slope [6] | fluorescence slope [7] | outcome [8] | inhibition [9]
CN(C)CCCN(CCCNC(=O)/C=N/O)Cc1ccccc1 | 652 | -10.5% (inactive) | -38% (inactive) | 181% | -1.02 | -0.157 | 0.798 | -2.09% (inactive) | -0.495 (inactive) | -5.8e-05 (inactive) | 0.00839 (inactive) | inactive | 8.7% (inactive)
COc1ccc2c(c1OC)C(=O)N1c3ccccc3C(=O)N(c3ccccc3F)C21 (configuration not stated) | 708 | -7.9% (inactive) | -37.7% (inactive) | 134% | 0.797 | -1.74 | -0.312 | 5.35% (inactive) | -0.444 (inactive) | -5.7e-05 (inactive) | 0.00636 (inactive) | inactive | 3.94% (inactive)
C=CCn1c(C2CC(=O)N(c3ccc(C)cc3)C2)nc2ccccc21 (configuration not stated) | 591 | -13.7% (inactive) | 47.4% (inactive) | 177% | -1.26 | -0.0771 | 0.981 | -2.29% (inactive) | -0.467 (inactive) | -0.00019 (inactive) | 0.00532 (inactive) | inactive | 2% (inactive)
Cn1c(=O)c2c(nc(NCc3ccco3)n2Cc2ccccc2Cl)n(C)c1=O | 502 | -4.4% (inactive) | -15.6% (inactive) | 92.2% | 0.653 | -0.74 | 0.354 | 12.8% (inactive) | -0.463 (inactive) | -2.4e-05 (inactive) | 0.00464 (inactive) | inactive | -9.48% (inactive)
Nc1nnnn1/N=C/c1ccco1 | 510 | -4% (inactive) | -8.3% (inactive) | 90.4% | 0.476 | 0.245 | -0.718 | 11% (inactive) | -0.502 (inactive) | -4.9e-05 (inactive) | 0.00713 (inactive) | inactive | -6.14% (inactive)
CCc1ccc(NC(=O)CSC2=C(C#N)C(c3ccc4c(c3)OCO4)CC(=O)N2)cc1 (configuration not stated) | 599 | -14% (inactive) | 41.8% (inactive) | 91.1% | 1.39 | -1.52 | -0.214 | 22.7% (inactive) | -0.491 (inactive) | -4.6e-05 (inactive) | 0.00667 (inactive) | inactive | -5% (inactive)
Nc1c2c(nc3ccccc13)N(c1ccccc1)CC2 | 585 | 0.4% (inactive) | 60.7% (active) | 92.9% | 0.356 | -0.531 | -0.713 | -2.09% (inactive) | -0.0969 (active) | -1.3e-05 (inactive) | 0.00425 (inactive) | inactive; toxic | 15.7% (inactive)
O=C(OCCN1CCOCC1)c1ccc2c(c1)OCCO2 | 644 | -12.8% (inactive) | 1.7% (inactive) | 180% | 0.036 | 0.0112 | 0.434 | -9.53% (inactive) | -0.473 (inactive) | -6.5e-05 (inactive) | 0.00543 (inactive) | inactive | -3.31% (inactive)
CN(C)CCCOC(=O)c1ccc(Cl)cc1Cl | 542 | 0% (inactive) | -26.6% (inactive) | 126% | -3.39 | 0.341 | 0.409 | -2.59% (inactive) | -0.49 (inactive) | -0.0001 (inactive) | 0.00455 (inactive) | inactive | 121% (active)
COc1ccc(OC)c(C2C(C(=O)c3sc(C)nc3C)=C(O)C(=O)N2CCN2CCOCC2)c1 (configuration not stated) | 369 | 2.2% (inactive) | 35.1% (inactive) | 148% | -0.927 | -0.477 | 2.22 | -4.78% (inactive) | -0.46 (inactive) | -0.000134 (inactive) | 0.00498 (inactive) | inactive | 14.2% (inactive)
FC(F)(F)c1cccc(-n2cccc2/C=N/n2cnnc2)c1 | 415 | -3.1% (inactive) | 39.9% (inactive) | 140% | -1.39 | 0.953 | 1.88 | -0.608% (inactive) | -0.438 (inactive) | -0.00012 (inactive) | 0.00494 (inactive) | inactive | 13.6% (inactive)
CCNC(=O)c1cc2c(=O)n3cccc(C)c3nc2n(CCc2ccccc2)c1=N | 643 | 8.2% (inactive) | -7.9% (inactive) | 106% | -0.692 | 0.0237 | -0.676 | 14.7% (inactive) | -0.0428 (inactive) | -1.8e-05 (inactive) | 0.00034 (inactive) | active; no signal in intestine only | 70.9% (active)
CN(C)CCCn1c(NC(=O)C2CCCCC2)nc2ccccc21 | 672 | 9.7% (inactive) | -32.4% (inactive) | 112% | 0.036 | -0.199 | -1.54 | -3.95% (inactive) | -0.437 (inactive) | -3.5e-05 (inactive) | 0.00538 (inactive) | inactive | -0.148% (inactive)
CNC(=O)CCn1nc(-c2ccccc2)c2ccccc2c1=O | 737 | -2.4% (inactive) | -67.9% (inactive) | 156% | 1.04 | -1.35 | -0.0887 | 11.4% (inactive) | -0.455 (inactive) | -2.4e-05 (inactive) | 0.00449 (inactive) | inactive | 10.7% (inactive)
